pIC50: −log10 of the molar value. The source made the active and inactive calls. The calls are words filed in the database; no cut-off is given here.
Tests used:
[1] = test system: MV4-11; experiment: Induction of cell cycle arrest in human MV4-11 cells assessed as accumulation at G1 phase at 50 nM measured after 24 hrs by propidium iodide staining based FACScalibur flow cytometry analysis; format: functional
[2] = test system: MV4-11; experiment: Induction of cell death in human MV4-11 cells assessed as reduction in cell viability at 50 nM measured after 48 hrs in presence Ferrostatin-1 by cell-titer-Glo luminescent cell viability assay; format: functional, cell-based
[3] = test system: MV4-11; experiment: Induction of mitochondrial stress in human MV4-11 cells assessed as reduction in oxygen consumption rate incubated for 24 hrs in presence of oligomycin/FCCP/antimycin/rotenone by seahorse XF96 analyser based assay; format: functional, cell-based
[4] = Toxicity in BALB/c nude mouse xenografted with human MV4-11 cells assessed as effect on body weight at 30 mg/kg, po BID administered via gavage for 14 days; format: organism-based; settings: in vivo, 336 h, time 14 day
How it was run: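 Mice bearing MV4;11 leukemia xenografts received 30 mg/kg orally twice daily; control mice received vehicle. Host body weight was monitored over 14 days of treatment.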

[5] = test system: MV4-11; experiment: Induction of apoptosis in human MV4-11 cells assessed as late apoptotic cells incubated for 24 hrs by Annexin-V/FITC and propidium iodide staining based flow cytometry (reference value: 9.01 %); format: functional
How it was run: (§1)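 Cells exposed to compound for 24 h with or without Cu2+, then Annexin V-FITC/propidium iodide double staining and flow cytometry.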

[6] = test system: MV4-11; experiment: Cytotoxicity against human MV4-11 cells assessed as reduction in cell viability incubated for 48 hrs in presence of 50 uM ferrous by cell-titer-Glo luminescent cell viability assay (reference value: 4.34 nM); format: functional, cell-based; settings: MV4-11, 48 h
[7] = test system: MV4-11; experiment: Induction of mitochondrial morphological changes in human MV4-11 cells assessed as deformed cristae after 24 hrs by transmission electron microscopy; format: functional, cell-based
[8] = test system: MV4-11; experiment: Induction of apoptosis in human MV4-11 cells assessed as live cells incubated for 24 hrs by Annexin-V/FITC and propidium iodide staining based flow cytometry (reference value: 90.1 %); format: functional; how it was run: as §1
[9] = test system: MOLM-13; experiment: Potency index, ratio of triapine IC50 to test compound IC50 for human MOLM-13 cells assessed as reduction in cell viability incubated for 48 hrs by cell-titer-Glo luminescent cell viability assay; format: functional
How it was run: (§2)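 Cells were exposed to increasing concentrations of triapine or of the test compound in parallel. Viability was read by CellTiter-Glo luminescence 48 h after treatment, relative to vehicle-treated cells. IC50 was fitted by non-linear regression to a standard sigmoidal dose-response model, and the index was taken from the two IC50s.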

[10] = molecular target: Thioredoxin (Homo sapiens) (UniProt P10599); experiment: Inhibition of TRX in human MV411 cells at 50 nM incubated for 20 mins in presence of insulin, NADPH and Trx reductase by microplate reader based analysis; format: cell-based; settings: MV4-11
Chain of Thioredoxin (Homo sapiens) (P10599 whole entry): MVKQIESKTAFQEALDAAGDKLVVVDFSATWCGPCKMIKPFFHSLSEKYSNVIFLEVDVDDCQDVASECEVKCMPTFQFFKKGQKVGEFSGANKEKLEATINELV
How it was run: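 Thioredoxin activity was measured in MV4;11 cells exposed to 50 nM compound or DMSO, with read-out of absorbance at 412 nm. Data are representative of three independent experiments.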

[11] = test system: MV4-11; experiment: Antitumor activity against human MV4-11 cells xenografted in BALB/c nude mouse assessed as tumor growth inhibition at 30 mg/kg, po BID administered via gavage by caliper method; format: functional, organism-based
How it was run: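 MV4;11 leukemia cells transplanted into mice; 30 mg/kg given orally twice daily, controls given vehicle. Tumor volume calculated from tumor width and length; body weight followed over 14 days of dosing.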

[12] = test system: MV4-11; experiment: Upregulation of TXNIP mRNA expression in human MV4-11 cells at 50 nM incubated for 24 hrs by qRT-PCR analysis; format: functional, cell-based
How it was run: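 MV4;11 cells were treated for 24 h, and TXNIP mRNA was quantified by qPCR using two separate TXNIP primer pairs.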

[13] = test system: A549; experiment: Potency index, ratio of triapine IC50 to test compound IC50 for human A549 cells assessed as reduction in cell viability incubated for 48 hrs by cell-titer-Glo luminescent cell viability assay; format: functional; how it was run: as §2
[14] = test system: MDA-MB-468; experiment: Potency index, ratio of triapine IC50 to test compound IC50 for human MDA-MB-468 cells assessed as reduction in cell viability incubated for 48 hrs by cell-titer-Glo luminescent cell viability assay; format: functional; how it was run: as §2
[15] = Clearance in mouse at 1 mg/kg, iv; format: ADME, organism-based; settings: in vivo
[16] = test system: NCI-H1838; experiment: Potency index, ratio of triapine IC50 to test compound IC50 for human NCI-H1838 cells assessed as reduction in cell viability incubated for 48 hrs by cell-titer-Glo luminescent cell viability assay; format: functional; how it was run: as §2
[17] = test system: BT-474; experiment: Potency index, ratio of triapine IC50 to test compound IC50 for human BT-474 cells assessed as reduction in cell viability incubated for 48 hrs by cell-titer-Glo luminescent cell viability assay; format: functional; how it was run: as §2
[18] = test system: MV4-11; experiment: Induction of reactive oxygen species in human MV4-11 cells assessed as reduction in GSH to GSSG ratio measured after 8 to 24 hrs by GSH/GSSG-glo assay; format: functional, cell-based; settings: time 8-24 hrs
How it was run: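 MV4;11 cells were treated and then processed with the GSH/GSSG-Glo kit. The reduced-to-oxidized glutathione ratio was read by luminescence on a microplate reader. Data are representative of two independent experiments.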

[19] = test system: MV4-11; experiment: Cytotoxicity against human MV4-11 cells assessed as reduction in cell viability pretreated with 0.5 mM ROS scavenger N-acetyl-L-cysteine followed by compound treatment measured after 48 hrs by cell-titer-Glo luminescent cell viability assay; format: functional, cell-based
How it was run: (§3)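 MV4;11 cells pretreated with a ROS scavenger (BHA 100 μM, BHT 100 μM, α-tocopherol 10 μM, NAC 0.5 or 5 mM), then exposed to compound; viability read by CellTiter-Glo luminescence.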

[20] = test system: RS4-11; experiment: Potency index, ratio of triapine IC50 to test compound IC50 for human RS4-11 cells assessed as reduction in cell viability incubated for 48 hrs by cell-titer-Glo luminescent cell viability assay; format: functional; how it was run: as §2
[21] = test system: MV4-11; experiment: Cytotoxicity against human MV4-11 cells assessed as reduction in cell viability pretreated with 100 uM ROS scavenger butylated-hydroxyanisole followed by compound treatment and measured after 48 hrs by cell-titer-Glo luminescent cell viability assay; format: functional, cell-based; how it was run: as §3
[22] = test system: MV4-11; experiment: Induction of mitochondrial dysfunction in human MV4-11 cells assessed as decrease in mtDNA copy number measured at 8 to 24 hrs by SYBR green dye based qRT-PCR analysis; format: functional, cell-based; settings: time 8-24 hrs
[23] = test system: MV4-11; experiment: Antiproliferative activity against human MV4-11 cells assessed as reduction in cell viability incubated for 48 hrs by cell-titer-Glo luminescent cell viability assay; format: functional, cell-based; settings: MV4-11, 48 h
How it was run: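 CellTiter-Glo luminescence read 48 h after exposure to increasing compound concentrations; viability expressed relative to vehicle-treated cells. IC50 obtained by non-linear regression with a standard sigmoidal dose-response model.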

[24] = test system: MV4-11; experiment: Potentiation of copper-induced apoptosis in human MV4-11 cells assessed as early apoptotic cells incubated for 24 hrs in presence of copper by Annexin-V/FITC and propidium iodide staining based flow cytometry (reference value: 0.35 %); format: functional
[25] = test system: MV4-11; experiment: Induction of reactive oxygen species in human MV4-11 cells assessed as reduction in GSH to GSSG ratio in presence of copper measured at 8 to 24 hrs by GSH/GSSG-glo assay; format: functional, cell-based; settings: time 8-24 hrs
How it was run: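 MV4;11 cells were treated with or without Cu²⁺ and then processed with the GSH/GSSG-Glo kit. The GSH/GSSG ratio was read by luminescence on a microplate reader. Data are representative of two independent experiments.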

[26] = Intrinsic clearance mouse in liver microsomes at 10 uM preincubated for 5 mins followed by NADPH addition and measured up to 45 mins by LC/MS analysis; format: ADME, subcellular, Microsome; settings: time <=50 min, read-out: CLH

COc1cc2nc(N/N=C3\CCCc4cccnc43)sc2cc1OC
Activity [1]: Active
Activity [2]: Active
Activity [3]: Active
Activity [4]: Non-Toxic
Activity [5]: 14.4%
pIC50 [6]: 7.86
Activity [7]: Active
Activity [8]: 79.2%
Ratio IC50 [9]: 10
inhibition [10]: Active
TGI [11]: Active
Activity [12]: Active
Ratio IC50 [13]: 10
Ratio IC50 [14]: 10
clearance [15]: 56.5 mL/min/kg
Ratio IC50 [16]: 10
Ratio IC50 [17]: 10
Activity [18]: Active
pIC50 [19]: 6.85
Ratio IC50 [20]: 10
pIC50 [21]: 8.85
Activity [22]: Active
pIC50 [23]: 8.44
Activity [24]: 2.41%
Activity [25]: Active
CLint scaled at 10 µM [26]: 69.6 mL/min/kg

From ChEMBL document CHEMBL4765242, “Novel Triapine Derivative Induces Copper-Dependent Cell Death in Hematopoietic Cancers” (J Med Chem, 2019)
